Screens as filed in PubChem.
Only some compounds are listed: those with a hit (about 4.7% of all), similar ones and a draw of the others.
RGS4 pot – RGS4 potentiators or activators, primary screen, cell-based, HEK293 M3R inducible RGS4, calcium flux | carbachol calcium flux Fluo4; stronger effect = lower value | B-score at 10 µM | hit rate 0.92% among 310,000 | AID 463111, 2010;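 active means B-score of the integrated calcium signal more than 4 SD below the library mean, with starting fluorescence not abnormally high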;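 further: negative B-score means reduced calcium response which marks RGS4 activation or potentiation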
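Material: Inducible-RGS4 HEK293 cells carrying M3 receptor; also added: carbachol at ECmax as muscarinic agonist stimulus; incubation: compound preincubation 20 min at room temperature before agonist; signal: Fluo4-AM (2 µM) calcium-flux fluorescence, kinetic read; measure: integrated calcium ratio converted to B score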
RGS4 inh – RGS4 inhibitors, primary screen, cell-based, HEK293 M3R inducible RGS4, calcium flux | B-score at 10 µM | AID 463165, 2010 | Fluo-4 calcium flux; stronger effect = higher value; triggered by carbachol at its EC20 | hit rate 0.45% among 310,000;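 active means B-score, a plate-corrected calcium signal, over three deviations above library mean, with baseline fluorescence within five deviations of library mean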;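 further: RGS4 expression induced by doxycycline in cells with stable M3 receptor; B-score is computed from the integrated fluorescence ratio over baseline after carbachol; higher B-score means a larger calcium signal and so more RGS4 inhibition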
MrgX1 PAM – positive allosteric modulators of MrgX1, primary screen, HEK293 cells, Fluo-4 calcium flux; Mas-related G-protein coupled receptor member X1 (Homo sapiens), Q96LB2; FDSS; stronger effect = higher value; B-score at 10 µM; hit rate 0.63% among 310,000; AID 588675, 2011;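 active means plate-corrected calcium response at least 3 library SD above typical, normal starting fluorescence, not activating the receptor alone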;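 further: compound read alongside a low EC10 to EC30 dose of BAM8-22 agonist; peak minus trough fluorescence over baseline measured at the second addition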
MrgX1 antag – antagonists of human MrgX1 receptor, primary screen, HEK293 cells, Fluo-4 calcium flux; Mas-related G-protein coupled receptor member X1 (Homo sapiens), Q96LB2; BAM8-22 antagonism; stronger effect = lower value; B-score at 10 µM; hit rate 1.3% among 310,000;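 active means calcium-response B-score plate-corrected more than 3 library SD below zero, starting fluorescence within 5 deviations, no agonist response on first addition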;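 further: peak minus trough fluorescence over baseline after final BAM8-22 challenge near maximal dose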
MrgX1 agonist – agonists of human MrgX1 receptor, primary screen, HEK293 cells, Fluo-4 calcium flux | Mas-related G-protein coupled receptor member X1 (Homo sapiens), Q96LB2 | Fluo-4 calcium fluorescence, agonist mode; stronger effect = higher value | AID 588627, 2011 | B-score at 10 µM | hit rate 0.44% among 310,000;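 active means calcium response B-score plate-corrected fluorescence ratio at least 3 library SD, with starting fluorescence B-score inside 5 SD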
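Test system: Stable human MrgX1 HEK293 cell line | Schedule: Overnight plating before 1 h dye loading | Read-out basis: Baseline-normalised fluorescence change ratio, B-scored | Detection: Kinetic calcium dye fluorescence, Fluo-4 NW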
Cl transport mod – KCC2 cotransporter modulators, thallium flux, primary screen, cell-based, HEK293 KCC2, FluoZin-2 fluorescence, MLSMR. Solute carrier family 12 member 5 (Homo sapiens), Q9H2X9. KCC2 cells, thallium flux FluoZin-2 fluorescence. B-score of Tl+ flux slope (higher = more flux/activation; lower = inhibition) at 10 µM. hit rate 2.2% among 190,000. AID 1456, 2008;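 active means thallium flux slope and its plate-corrected score both differing from the plate sample mean at a set confidence after two filtering rounds, in either direction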;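 further: slope of fluorescence scaled to starting intensity during 10 to 20 s after thallium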
Target sequence (Q9H2X9 whole entry, looked up): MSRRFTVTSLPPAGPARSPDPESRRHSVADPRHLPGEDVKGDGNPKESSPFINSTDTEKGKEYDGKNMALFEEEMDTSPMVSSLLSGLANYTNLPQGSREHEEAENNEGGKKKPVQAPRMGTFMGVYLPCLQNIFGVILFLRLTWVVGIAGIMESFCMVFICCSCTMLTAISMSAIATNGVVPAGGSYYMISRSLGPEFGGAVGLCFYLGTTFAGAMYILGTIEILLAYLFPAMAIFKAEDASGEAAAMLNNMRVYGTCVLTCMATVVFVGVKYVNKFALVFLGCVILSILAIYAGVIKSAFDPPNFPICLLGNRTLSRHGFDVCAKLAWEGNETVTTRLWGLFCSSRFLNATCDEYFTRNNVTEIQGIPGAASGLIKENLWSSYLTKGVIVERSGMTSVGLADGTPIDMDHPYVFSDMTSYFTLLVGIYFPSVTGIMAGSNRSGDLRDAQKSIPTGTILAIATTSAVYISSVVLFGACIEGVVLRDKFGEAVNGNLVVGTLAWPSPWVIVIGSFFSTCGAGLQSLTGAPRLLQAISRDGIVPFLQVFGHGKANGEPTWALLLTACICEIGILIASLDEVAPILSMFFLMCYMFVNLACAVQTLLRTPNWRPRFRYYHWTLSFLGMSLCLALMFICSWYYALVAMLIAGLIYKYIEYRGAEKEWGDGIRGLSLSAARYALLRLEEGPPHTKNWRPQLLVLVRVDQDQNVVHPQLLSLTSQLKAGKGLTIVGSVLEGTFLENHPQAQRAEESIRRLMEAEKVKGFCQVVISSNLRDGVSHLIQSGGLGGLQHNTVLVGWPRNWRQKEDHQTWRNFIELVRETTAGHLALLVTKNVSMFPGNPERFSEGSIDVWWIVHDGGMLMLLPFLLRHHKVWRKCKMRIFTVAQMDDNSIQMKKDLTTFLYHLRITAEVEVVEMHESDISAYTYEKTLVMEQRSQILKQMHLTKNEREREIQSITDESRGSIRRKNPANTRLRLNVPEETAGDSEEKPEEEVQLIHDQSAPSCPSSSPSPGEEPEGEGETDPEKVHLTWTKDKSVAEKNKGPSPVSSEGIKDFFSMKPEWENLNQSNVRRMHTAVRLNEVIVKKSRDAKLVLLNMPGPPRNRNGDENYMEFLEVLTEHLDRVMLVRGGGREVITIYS
An asterisk follows results filed as active; i = inactive; nt = no result shown.

SMILES | RGS4 pot | RGS4 inh | MrgX1 PAM | MrgX1 antag | MrgX1 agonist | Cl transport mod
CC(=O)O/N=C/c1c(C)c(C=O)n2ccccc12 | i | i | i | i | i | 0.18
O=C(NC(c1cccnc1)C(F)(F)F)c1cc(COc2ccc3c(c2)CCCC3)on1 (centres undefined) | -7.1* | i | i | i | i | nt
CCCCn1c(N)c(N(CCOC)C(=O)c2ccc(C)c(S(=O)(=O)N3CCCCC3)c2)c(=O)[nH]c1=O | i | i | i | i | i | nt
COC(=O)c1ccc(Nc2cc(C)nc(-c3ccccc3O)n2)cc1 | i | i | i | i | i | 6.2*
CCc1ccc2c(CN(C)Cc3ccccc3OC)cc(=O)oc2c1 | i | i | i | i | i | nt
CCCCCCCCCCn1c2c(c(=N)c3c1CCC3)CCC2 | -8.7* | i | i | -6.2* | i | 0.59
CCN(CC)C(=O)COC(=O)C1=NN(c2cc(C)ccc2C)C(=O)CC1 | i | i | i | -5.5* | i | nt
Cc1ccccc1NC(=S)NC(=O)c1cc(-c2ccccc2)nc2ccccc12 | i | i | i | i | i | 14*
Cn1c(=O)c(=O)n(C)c2cc(N3CCOCC3)c(NS(=O)(=O)c3ccc(F)c(Cl)c3)cc21 | i | i | i | i | i | nt
COc1ccccc1C(C)Nc1nc(-c2cccnc2)nc2ccccc12 (centres undefined) | -7.1* | i | i | i | i | nt
CCCCOc1ccc(C2=CSC3=NCCN23)cc1[N+](=O)[O-] | -7.4* | i | i | i | i | nt
Cc1ccccc1NC(=S)c1nc2ccccc2[nH]1 | i | i | i | i | i | 46*
O=c1[nH]c([N+](=O)[O-])nn1C(c1ccccc1)c1ccccc1 | i | i | i | i | i | nt
CN(C)c1ncc(S(=O)(=O)c2ccc(Cl)cc2)c(-c2ccc(Cl)cc2Cl)n1 | i | i | i | i | i | 0.71
O=[N+]([O-])c1ccc(C2CCCC/C2=N/OCc2ccccc2F)c([N+](=O)[O-])c1 (centres undefined) | -7.7* | i | i | i | i | -1.3
CCCOc1ccc(C2C(C(=O)c3ccco3)=C(O)C(=O)N2CCCn2ccnc2)cc1 (centres undefined) | i | i | i | -7.5* | i | nt
Cc1ccc(C(=O)c2no[n+]([O-])c2C(=O)c2ccc(C)cc2)cc1 | -8.8* | i | i | i | 31* | -2
CC1CCN(C(=O)CNC(=O)CNS(=O)(=O)c2ccccc2)CC1 | i | i | i | i | i | nt
CC(Oc1ccc(Cl)cc1Cl)C(=O)NC(=S)N1CCc2ccccc21 (centres undefined) | i | i | i | i | i | 44*
O=C(NCCCN1CCCC1)c1ccc2c(c1)N(Cc1ccccc1)CCS2 | -7.4* | i | i | i | i | -0.91
COc1ccc(C(CCN(Cc2ccc(OC)c(OC)c2)C(C)=O)c2ccccc2)cc1 (centres undefined) | i | i | i | i | i | -1.6
COCOc1ccc(-c2oc3c(C/C=C(\C)CCC=C(C)C)ccc(O)c3c(=O)c2OCOC)c(OCOC)c1 | i | i | i | -6.9* | i | nt
CSc1ccc(C2C(C#N)=C(N)Oc3c2ccc(=O)c2c(C)oc(C)c32)cc1 (centres undefined) | i | i | 9.8* | i | i | nt
Clc1ccccc1CN(Cc1ccccc1)C(c1cccs1)c1nnnn1C1CCCC1 (centres undefined) | i | i | i | -5.7* | i | 0.47
CC1CCCCN1CCNC(=O)c1ccc2c(c1)N(Cc1ccccc1F)C(=O)c1ccccc1S2=O (centres undefined) | -7.4* | i | i | i | i | nt
SMILES | RGS4 pot | RGS4 inh | MrgX1 PAM | MrgX1 antag | MrgX1 agonist | Cl transport mod
Nc1nnc(SCC(=O)c2ccc3c(c2)NC(=O)CO3)s1 | i | i | i | i | i | 0.24
COc1ccc2oc3ccccc3c(=O)c2c1 | i | i | i | i | i | -1.3
Cc1ccc2nc(C)cc(C(=O)N3CCCC(N4CCN(c5ccccc5C)CC4)C3)c2c1 (centres undefined) | i | i | i | i | i | nt
C=CCNc1nnc(SCC(=O)N2CCC(C(N)=O)CC2)s1 | i | i | i | i | i | nt
CCCOc1cc(N(CC)CC)ccc1/C=C(/C#N)c1nc2ccc(C)cc2[nH]1 | i | i | 12* | i | i | -0.83
CCOC(=O)c1ccc(N2Cc3ccccc3C2=N)cc1 | -7.3* | i | i | i | i | 0.2
COc1ccc(-c2c(-c3ccc(O)cc3O)n[nH]c2C)cc1OC | i | i | i | i | i | -0.45
C#CCSc1nnc(-c2ccc(O)cc2)o1 | i | i | i | -7.6* | i | 0.7
O=C(NC(=S)Nc1ccccn1)c1ccc(-c2ccccc2)cc1 | i | i | i | i | i | nt
COc1ccc(CN2CCNC(=O)C2CC(=O)NCC2CCOCC2)cc1C (centres undefined) | i | i | nt | nt | nt | nt
CN(C)S(=O)(=O)c1ccc(C(=O)Nc2nnc(-c3ccc4c(c3)CCCC4)o2)cc1 | i | i | i | i | i | 8.1*
O=C(C1=C(O)C(=O)N(CCCn2ccnc2)C1c1ccc(F)cc1)c1ccco1 (centres undefined) | i | i | i | i | i | nt
Clc1ccc(/C=C/c2nc(Cl)c(-c3ccc(Cl)cc3)c(Cl)n2)cc1 | i | i | i | i | i | -0.066
CCc1ccc(OCC(=O)NNC(=S)NC(=O)C2CCCCC2)c(Br)c1 | i | i | i | -8.9* | i | nt
CCCCn1c(N)c(N(CC(C)C)C(=O)c2ccc(OCC3CCCO3)cc2)c(=O)[nH]c1=O (centres undefined) | i | i | i | -6.2* | i | nt
O=C(c1cccc(-n2cccc2)c1)N1CCN(S(=O)(=O)c2ccccc2)CC1 | i | i | i | i | i | nt
